According to PubChem BioAssay:
Activity calls are given as the source filed them.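 The calls were made as follows, unless noted: active = visually confirmed hit in the image check and inhibition above 20%; inconclusive = visually confirmed hit but inhibition not above 20%; inactive = no visual hit in the image check.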

Tests used:
[1] = inhibitors of TNFa-induced NFkB p65 translocation, primary screen, imaging, HUVEC, MLSMR starter and 10KST1 sets (AID 438;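 active = inhibition above 20% together with a positive visual image hit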;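 also: compound added about 3h40 before a 20 min TNFalpha stimulation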;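 as to inhibition: signal is the nuclear over cytoplasmic p65 intensity ratio per well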); conditions: HUVEC TNFa-induced p65 nuclear translocation; cell count: measured here: nuclei count (cytotoxicity indicator), at 2.08 µM; inhibition: at 2 µM, stronger effect = higher value, 0% TNFa-plus-vehicle, 100% no-TNFa wells
[2] = inhibitors of mutant huntingtin aggregation, primary screen, imaging, exon1htt(103Q)mCFP cells, high-content imaging (AID 483;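 active = visual image review flags a hit and inhibition of aggregation exceeds 20%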;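 also: compound exposure lasted 3 days before fixation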;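 as to nuclei count: percent of the per-plate median nuclei count of sample wells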); conditions: exon1htt(103Q)mCFP cell line, aggregate imaging, at 2 µM; inhibition of aggregation: stronger effect = higher value; nuclei count: measured here: cell count, toxicity
[3] = inhibitors of E-selectin induction by TNFa, primary screen, imaging, HUVEC, immunofluorescence, MLSMR starter and 10KST1 sets (AID 487); conditions: HUVEC TNFalpha-induced E-selectin immunofluorescence imaging, at 2 µM; inhibition: stronger effect = higher value; nuclei count: measured here: cell number, toxicity;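 as to inhibition: signal is fraction of cell area covered by stained E-selectin grains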;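 as to nuclei count: 100% = median nuclei count of all wells on the same plate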
[4] = target: Voltage-gated potassium channel subunit beta-2 (Rattus norvegicus) (UniProt P62483); assay: KvBeta enzyme negative modulators, primary screen, biochemical, NADPH fluorescence (AID 622;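 active = fluorescence slope higher than the sample average by over 3 SD, cut at about -0.22 in these data, passing the limit was not always enough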;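 also: slope of raw intensity against log time taken from 70 to 1610 s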); conditions: recombinant KvBeta, 4-cyanobenzaldehyde reduction, at 10 µM, stronger effect = higher value
[5] = target: Voltage-gated potassium channel subunit beta-2 (Rattus norvegicus) (UniProt P62483); assay: KvBeta positive modulators, primary screen, biochemical, NADPH fluorescence (AID 623;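 active = NADPH fluorescence slope more negative than the mean of all samples by about 3 SD, 99.7% confidence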;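 also: fluorescence intensity change per second fitted from 20 to 320 s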); conditions: Recombinant KvBeta, NADPH fluorescence decrease slope, 10 min; at 10 µM; stronger effect = lower value
[6] = target: Muscarinic acetylcholine receptor M4 (Homo sapiens) (UniProt P08173); assay: compounds altering M4/GIRK thallium flux, either direction, primary screen, M4 allosteric agonist project, cell-based, HEK293 M4/GIRK, BTC-AM (AID 625;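 active = fluorescence slope after compound addition differing from the mean of all tested samples at 99.7% confidence, mostly higher but some lower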;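 also: thallium influx through GIRK channels coupled to M4 in HEK293 cells with BTC-AM dye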); conditions: at 10 µM, actives lie on both sides
Summary of the method: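 Material: HEK293 cells with M4 receptor and GIRK channels; Times: cells overnight at 37 °C, BTC-AM loading 1 h, reads 2 min total; Technique: kinetic BTC-AM fluorescence sampled at 1 Hz, 10 s pre-addition baseline; Read-out basis: slope over 15–24 s of trace normalized to starting intensity; Controls: carbachol positive, DMSO negative.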

[7] = inhibitors of Sendai virus-induced IRF3 signaling, primary screen, TLR/RLR signaling modifier project, cell-based, Sendai virus stimulus, luciferase, 10K MLSCN set (AID 602276;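 active = inhibition at or above 50% at 10 µM; inactive = inhibition below 50%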;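 also: firefly luciferase from ISG56 promoter only with Renilla not read in this screen; 0% = Sendai virus plus DMSO and 100% = medium plus DMSO without virus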); conditions: HEK293 RL24 IRF3 luciferase reporter, at 10 µM, stronger effect = higher value
[8] = inhibitors of poly I:C-induced TLR3 signaling, primary screen, cell-based, poly I:C stimulus, luciferase, 10K MLSCN set (AID 602277;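 active = inhibition of the reporter signal at or above 50%; inactive = inhibition below 50%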); conditions: HEK293-TLR3 RL24 IRF3 luciferase reporter, at 10 µM, stronger effect = higher value

Sequence of Voltage-gated potassium channel subunit beta-2 (Rattus norvegicus) (P62483 whole entry, looked up): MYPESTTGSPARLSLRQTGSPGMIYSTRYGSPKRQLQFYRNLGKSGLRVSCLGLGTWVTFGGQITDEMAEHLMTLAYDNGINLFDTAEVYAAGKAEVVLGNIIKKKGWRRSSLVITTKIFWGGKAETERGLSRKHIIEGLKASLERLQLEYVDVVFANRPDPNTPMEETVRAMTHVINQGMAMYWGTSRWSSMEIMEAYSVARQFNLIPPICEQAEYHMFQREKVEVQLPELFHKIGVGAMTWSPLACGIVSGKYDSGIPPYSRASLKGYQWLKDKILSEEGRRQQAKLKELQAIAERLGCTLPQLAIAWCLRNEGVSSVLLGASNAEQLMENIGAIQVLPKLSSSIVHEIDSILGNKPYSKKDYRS
Sequence of Muscarinic acetylcholine receptor M4 (Homo sapiens) (P08173 whole entry, looked up): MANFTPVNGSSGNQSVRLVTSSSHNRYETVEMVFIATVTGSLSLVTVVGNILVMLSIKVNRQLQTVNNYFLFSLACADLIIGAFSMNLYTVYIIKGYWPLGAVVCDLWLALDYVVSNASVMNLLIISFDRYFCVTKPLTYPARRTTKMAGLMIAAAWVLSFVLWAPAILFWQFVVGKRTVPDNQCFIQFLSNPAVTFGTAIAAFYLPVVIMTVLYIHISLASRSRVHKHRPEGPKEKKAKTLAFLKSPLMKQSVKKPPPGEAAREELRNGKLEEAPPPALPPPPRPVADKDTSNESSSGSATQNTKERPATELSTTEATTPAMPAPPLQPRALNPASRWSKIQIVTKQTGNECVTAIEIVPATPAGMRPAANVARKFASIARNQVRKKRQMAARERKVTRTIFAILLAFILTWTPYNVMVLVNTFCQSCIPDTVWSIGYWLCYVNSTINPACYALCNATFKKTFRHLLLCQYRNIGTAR

Row | SMILES | cell count [1] | inhibition [1] | inhibition of aggregation [2] | nuclei count [2] | inhibition [3] | nuclei count [3] | fluorescence slope [4] | NADPH fluorescence slope [5] | fluorescence slope [6] | inhibition [7] | inhibition [8]
1 | CCCn1c(NC(=O)C2COc3ccccc3O2)nc2ccccc21 (stereo not drawn) | 496 | 1% (inactive) | -4.8% (inactive) | 98.3% | -56% (inactive) | 102% | -0.467 (inactive) | 0.000114 (inactive) | 0.00578 (inactive) | 15.8% (inactive) | 17.5% (inactive)
2 | Cc1ccc2c(COn3nnc4ccc(S(=O)(=O)N(C)C)cc43)cc(=O)oc2c1C | 702 | 5.3% (inactive) | 16.4% (inactive) | 96.2% | 30.2% (inactive) | 94.7% | -0.543 (inactive) | -6.4e-05 (inactive) | 0.00895 (inactive) | -1.62% (inactive) | 10.1% (inactive)
3 | CCOC(=O)c1ccccc1NC(=O)CSc1nc2c(c(=O)n(C)c(=O)n2C)n1C | 718 | -6.2% (inactive) | -10.4% (inactive) | 107% | 12.3% (inactive) | 102% | -0.444 (inactive) | 3e-05 (inactive) | 0.00588 (inactive) | 18.4% (inactive) | 25% (inactive)
4 | CCN1CCN(Cc2ccccc2NC(=O)Nc2ccc(C)cc2)CC1 | 258 | -3.1% (inactive) | 21.9% (inactive) | 41.1% | -23.4% (inactive) | 94% | -0.487 (inactive) | -6.3e-07 (inactive) | 0.00496 (inactive) | -27.3% (inactive) | -69.1% (inactive)
5 | C#CCN1C(=O)C(O)(CC(=O)c2cccc(OC)c2)c2ccccc21 (stereo not drawn) | 429 | 1.2% (inactive) | -0.5% (inactive) | 96.2% | -130% (inactive) | 163% | -0.337 (inactive) | -6.5e-05 (inactive) | 0.00596 (inactive) | 10.4% (inactive) | 14.1% (inactive)
6 | CCCCCCn1c(SCCCC)nc2c1c(=O)[nH]c(=O)n2C | 384 | -8% (inactive) | -12.5% (inactive) | 101% | -10.4% (inactive) | 104% | -0.543 (inactive) | -3.9e-05 (inactive) | 0.00572 (inactive) | 0.691% (inactive) | 10.6% (inactive)
7 | O=C(CCN1CCOCC1)Nc1ccc2c(c1)CCC2 | 228 | 5.7% (inactive) | 17.3% (inactive) | 74.9% | -83.8% (inactive) | 140% | -0.442 (inactive) | -5.3e-05 (inactive) | 0.00437 (inactive) | 4.13% (inactive) | -9.22% (inactive)
8 | CCn1c(SCC(=O)N2CCCc3ccccc32)nnc1-c1cccs1 | 697 | 1.4% (inactive) | 4.3% (inactive) | 98.7% | -172% (inactive) | 129% | -0.531 (inactive) | -2.4e-05 (inactive) | 0.00467 (inactive) | 14% (inactive) | 13.4% (inactive)
